Reference: ChEMBL document CHEMBL1137906, “Microwave assisted synthesis of 2-(4-substituted piperazin-1-yl)-1,8-naphthyridine-3-carbonitrile as a new class of serotonin 5-HT3 receptor antagonists” (Bioorg Med Chem Lett, 2004)

Assay: Antagonism of 2-methyl-5-HT effect on 5-hydroxytryptamine 3 receptor in isolated guinea pig ileum
Format: functional, tissue-based
Conditions: Cavia porcellus, read-out: pA2 (converted)
Procedure, shortened: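 Longitudinal muscle-myenteric plexus strip from guinea pig ileum, prepared by a literature method. Equilibrated 30 min at 500 mg resting tension in Tyrode solution, ca. 37°C, constant aeration. Agonist 2-methyl-5-HT added noncumulatively at 15 min intervals; antagonism of its contractile response measured. Values are means of three separate experiments.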
For `COc1ccccc1N1CCN(c2nc3ncccc3cc2C#N)CC1`, the Kb was 3980 nM. In the case of `N#Cc1cc2cccnc2nc1N1CCN(Cc2ccccc2)CC1`, the Kb is reported as 7940 nM. `N#Cc1cc2cccnc2nc1N1CCNCC1` gave a Kb of 316 nM. Molecule `COc1ccc(N2CCN(c3nc4ncccc4cc3C#N)CC2)cc1` has a Kb of 12600 nM. In the case of `N#Cc1cc2cccnc2nc1N1CCN(c2ccccn2)CC1`, the Kb is reported as 126000 nM. For `N#Cc1cc2cccnc2nc1N1CCN(c2ccccc2)CC1`, the Kb was 2000 nM. Work on `C=CCN1CCN(c2nc3ncccc3cc2C#N)CC1` yielded a Kb of 6.31 nM. `CN1CCN(c2nc3ncccc3cc2C#N)CC1` gave a Kb of 39.8 nM. `Cc1nccn1CC1CCc2c(c3ccccc3n2C)C1=O` (configuration not stated) [ONDANSETRON] gave a Kb of 126 nM. For `COc1cccc(N2CCN(c3nc4ncccc4cc3C#N)CC2)c1`, the Kb was 1000 nM. In the case of `CCN1CCN(c2nc3ncccc3cc2C#N)CC1`, the Kb is reported as 79.4 nM. With `N#Cc1cc2cccnc2nc1N1CCN(c2ccc([N+](=O)[O-])cc2)CC1` the Kb was 158000 nM.
